Assay results as given in ChEMBL document CHEMBL3271986, “Studies on vitamin D (calciferol) and its analogues. 10. Side-chain analogues of 25-hydroxyvitamin D3” (J Med Chem, 1977).
Calls of active or inactive are those of the source. No cut-off for these calls is given here.

Tests used:
Type in all cases: functional, organism-based
Gallus gallus [1] = experiment: Induction of intestinal [45Ca2+] absorption in rachitic white leghorn cockerel assessed as radioactivity in serum up to 78 nmol, ip treated 24 hrs prior to testing measured at 24 hrs post treatment
Summary of the method: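 Rachitic White Leghorn cockerels (3 weeks rachitogenic low-calcium diet without vitamin D, zero-calcium diet for the last 3 days). Dosed intraperitoneally in 0.2 ml propanediol-ethanol (3/1) 24 h before assay. Under light ether anaesthesia the duodenum was exposed and given 5 μCi 45Ca2+ plus 4 mg carrier 40Ca2+. After 30 min, decapitation; radioactivity counted in 0.2 ml serum. Mean ± SEM, 8-10 birds.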

Gallus gallus [2] = experiment: Induction of bone calcium mobilization in rachitic white leghorn cockerel assessed as Ca2+ level in serum up to 78 nmol, ip treated 24 hrs prior to testing measured at 24 hrs post treatment by atomic absorption spectrometric analysis
Summary of the method: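 White Leghorn cockerels reared 3 weeks on a rachitogenic low-calcium diet without vitamin D, then zero-calcium diet for 3 days before assay. Single intraperitoneal dose in 0.2 ml 1,2-propanediol-ethanol (3/1) 24 h before assay; vehicle-only rachitic and vitamin D3 controls. Blood taken after decapitation and allowed to clot. Serum calcium measured by atomic absorption spectrometry on diluted samples. Mean ± SEM, 8-10 birds.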

Gallus gallus [3] = experiment: Induction of bone calcium mobilization in rachitic white leghorn cockerel assessed as Ca2+ level in serum at 32.5 nmol, ip measured up to 96 hrs by atomic absorption spectrometric analysis relative to control
Summary of the method: (§1)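 Cockerels raised 3 weeks on rachitogenic low-calcium diet without vitamin D, then zero-calcium diet for 3 days before assay. Compound given ip in 0.2 ml 1,2-propanediol-ethanol (3/1); -D controls received solvent only, +D controls 6.5 nmol vitamin D3 24 h before assay. Serum Ca2+ measured by atomic absorption spectrometry on diluted serum. Mean ± SEM, 8-10 birds.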

Gallus gallus [4] = experiment: Induction of intestinal [45Ca2+] absorption in rachitic white leghorn cockerel assessed as radioactivity in serum at 32.5 nmol, ip measured up to 96 hrs relative to control
Summary of the method: (§2)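 Rachitic chicks (3 weeks on low-calcium diet lacking vitamin D, then zero-calcium diet for 3 days) were dosed ip in 0.2 ml propanediol-ethanol (3/1); solvent-only -D controls. At assay, 5 µCi 45Ca2+ plus 4 mg 40Ca2+ carrier was placed into the surgically exposed duodenum under light ether anesthesia. Serum radioactivity (0.2 ml) read 30 min later. Mean ± SEM, 8-10 birds.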

Gallus gallus [5] = experiment: Induction of bone calcium mobilization in rachitic white leghorn cockerel assessed as Ca2+ level in serum up to 97.5 nmol, ip measured at 24 hrs by atomic absorption spectrometric analysis relative to control; summary of the method: as §1
Gallus gallus [6] = experiment: Induction of intestinal [45Ca2+] absorption in rachitic white leghorn cockerel assessed as radioactivity in serum up to 97.5 nmol, ip measured at 24 hrs relative to control; summary of the method: as §2
Gallus gallus [7] = experiment: Induction of intestinal [45Ca2+] absorption in rachitic white leghorn cockerel assessed as radioactivity in serum at 130 nmol, ip measured at 24 hrs; summary of the method: as §2
Gallus gallus [8] = experiment: Induction of bone calcium mobilization in rachitic white leghorn cockerel assessed as Ca2+ level in serum at 130 nmol, ip measured at 24 hrs by atomic absorption spectrometric analysis; summary of the method: as §1

SMILES | Activity (Gallus gallus [1]) | Activity (Gallus gallus [2]) | Activity (Gallus gallus [3]) | Activity (Gallus gallus [4]) | Activity (Gallus gallus [5]) | Activity (Gallus gallus [6]) | Activity (Gallus gallus [7]) | Activity (Gallus gallus [8])
C=C1CC[C@H](O)C/C1=C/C=C1\CCC[C@]2(C)[C@@H]([C@H](C)CCCC(C)C)CC[C@@H]12 | Active | Active | – | – | – | – | – | –
C=C1CC[C@H](O)C/C1=C/C=C1\CCC[C@]2(C)[C@@H]([C@H](C)C(C)(C)O)CC[C@@H]12 | – | – | inactive | inactive | inactive | inactive | – | –
C=C1CC[C@H](O)C/C1=C/C=C1\CCC[C@]2(C)[C@@H](C(C)(C)O)CC[C@@H]12 | – | – | inactive | inactive | inactive | inactive | – | –
C=C1CC[C@H](O)C/C1=C/C=C1\CCC[C@]2(C)[C@@H]([C@H](C)CC(C)(C)O)CC[C@@H]12 | – | – | inactive | inactive | inactive | inactive | – | –
C=C1CC[C@H](O)C/C1=C/C=C1\CCC[C@]2(C)[C@@H]([C@H](C)CCCCC(C)(C)O)CC[C@@H]12 | Active | Active | – | – | – | – | Active | Active
C=C1CC[C@H](O)C/C1=C/C=C1\CCC[C@]2(C)[C@@H]([C@H](C)CCC(C)(C)O)CC[C@@H]12 | – | – | inactive | inactive | inactive | inactive | – | –
